Measured values from PubChem BioAssay AID652250 (Vanderbilt Specialized Chemistry Center, 2013).
Activity calls are given as the source filed them.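 How the source made its calls: active means compounds leaving under half of the peptide-driven platelet calcium rise; inactive means the rest.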

Each molecule was assayed against Proteinase-activated receptor 4 (Homo sapiens) (UniProt Q96RI0) (assay: PAR4 antagonists in human platelets, cell-based, single concentration, washed platelets, Fluo4 calcium (AID 652250)). Conditions: PAR4-AP calcium Fluo4 fluorescence.
Method in brief: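 Assay system: Fluo4-AM-loaded washed human platelets / Quantity: 10^8 platelets/mL / Detection: fluorescence at 480/540 nm, 1 s intervals / Also added: 80 µM PAR4-AP / Benchmarks: PAR4-AP-stimulated DMSO control (100%) / Replicates: triplicate wells / Read-out: peak minus basal RFU as % of per-donor DMSO control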

Chain of Proteinase-activated receptor 4 (Homo sapiens) (Q96RI0 whole entry, looked up): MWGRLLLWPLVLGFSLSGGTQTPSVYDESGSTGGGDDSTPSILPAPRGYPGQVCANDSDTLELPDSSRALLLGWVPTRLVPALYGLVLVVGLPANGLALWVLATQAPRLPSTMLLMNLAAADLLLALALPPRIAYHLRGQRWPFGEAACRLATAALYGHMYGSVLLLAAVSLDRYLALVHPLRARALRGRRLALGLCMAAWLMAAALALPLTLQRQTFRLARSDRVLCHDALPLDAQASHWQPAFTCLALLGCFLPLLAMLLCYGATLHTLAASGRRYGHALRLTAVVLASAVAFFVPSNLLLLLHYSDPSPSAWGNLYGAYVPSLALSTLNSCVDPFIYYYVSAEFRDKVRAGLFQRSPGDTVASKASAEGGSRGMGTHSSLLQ

Row | Structure (SMILES) | IC50
1 | COc1cccc(Cn2cc(-c3ccc(OC)nc3)c3ccccc32)c1 | 14.6 µM
2 | COc1ccc(-c2cn(Cc3ccccc3)c3ccccc23)cc1 | 10 µM
3 | Fc1ccc(-c2cn(Cc3ccccc3)c3ccccc23)cn1 | 10 µM

Same assay, conditions: PAR4-AP calcium Fluo4 fluorescence, at 10 µM, active compounds read low

Row | Structure (SMILES) | % of max PAR4-AP calcium response
4 | Oc1ccccc1-c1nc2c3c(-c4ccccc4)c(-c4ccccc4)n(Cc4ccco4)c3ncn2n1 | inactive
5 | Fc1ccc(-c2cn(Cc3ccccc3)c3ccccc23)c(F)n1 | inactive
6 | OCCc1cn(-c2ccccc2)c2ccccc12 | inactive
7 | COc1ccc(-c2cn(Cc3cccc(-c4cccs4)c3)c3ccccc23)cn1 | inactive
8 | O=C(Nc1cccc(Br)c1)c1ccn(C(=O)c2ccc(Cl)cc2)n1 | inactive
9 | S=C(c1cn(CCCOc2ccccc2Cl)c2ccccc12)N1CCCC1 | inactive
10 | c1ccc(-c2ccn(-c3ccccc3)n2)cc1 | inactive
11 | CSc1ncnc2c1c(-c1ccccc1)cn2-c1ccc(F)cc1 | inactive
12 | COc1ncc(-c2cn(Cc3ccccc3)c3ccccc23)cn1 | inactive
13 | O=C(c1cn(CCOc2ccc(Cl)cc2)c2ccc(Br)cc12)C(F)(F)F | inactive
14 | COc1ccc(OCCn2cc(C(=O)C(F)(F)F)c3ccccc32)cc1 | inactive
15 | Fc1ccc(CNc2ncnc3c2c(-c2ccccc2)cn3-c2ccc(Br)cc2)cc1 | inactive
16 | Cc1c(C)n(CC(O)CNc2ccccc2)c2ccccc12 (configuration not stated) | inactive
17 | O=C(N/N=C/c1cccc2cccnc12)c1ccn(Cc2ccc(Cl)cc2)n1 | inactive
18 | S=C(c1cn(CCOc2ccccc2Cl)c2ccccc12)N1CCCCC1 | 39.9%
19 | CN(C)c1ccc(-c2cn(Cc3ccccc3)c3ccccc23)cn1 | inactive
20 | COc1ccc(OC)c(NC(=O)Cc2cn(C)c3ccccc23)c1 | inactive
21 | CC(C)Oc1ccc(-c2cn(Cc3ccccc3)c3ccccc23)cc1F | inactive
22 | COc1ccc(C)cc1NC(=O)Cc1cn(C)c2ccccc12 | inactive
23 | CCCCN(C)c1ncnc2c1c(-c1ccccc1)cn2-c1cccc(C)c1 | inactive
24 | CCn1ccc(C(=O)NC2CCCCC2)n1 | inactive
25 | CC(C)NC(=O)CCc1cn(Cc2ccccc2)c2ccccc12 | inactive
26 | Cn1cc(CC(=O)NCC2COc3ccccc3O2)c2ccccc21 (configuration not stated) | inactive

Row | Structure (SMILES) | % of max PAR4-AP calcium response
27 | COc1ccc2c(c1)c(C(=O)CNc1nc(C)c(C)s1)c(C)n2C | inactive
28 | O=C(Cn1cc(C(=S)N2CCOCC2)c2ccccc21)N1CCOCC1 | inactive
29 | COc1ccc(Nc2ncnc3c2c(-c2ccccc2)cn3-c2ccc(Br)cc2)cc1OC | 38.7%
30 | O=C(Cn1cc(C(=O)C(F)(F)F)c2ccccc21)N1CCCC1 | inactive
31 | CCSc1ncnc2c1c(-c1ccccc1)cn2-c1ccc(F)cc1 | inactive
32 | S=C(c1cn(Cc2ccccc2Cl)c2ccccc12)N1CCCC1 | inactive
33 | Cc1ccc(-n2cc(-c3ccccc3)c3c(N4CCCC4)ncnc32)cc1 | inactive
34 | O=C(CN1CCOCC1)n1c2c(c3ccccc31)CCCC2 | inactive
35 | O=c1c2ccccc2nc(/C=C/c2cn(Cc3ccccc3)c3ccccc23)n1CCCO | inactive
36 | Fc1cc(-c2cn(Cc3ccccc3)c3ccccc23)cc(F)n1 | inactive
37 | O=C(Cn1cc(C(=O)C(F)(F)F)c2ccccc21)NC1CCCC1 | inactive
38 | Cc1ccc2c(c1)c(-c1ccccc1)c(-c1ccccc1)n2CC(O)CN1CCOCC1 (configuration not stated) | inactive
39 | COc1ccc(NCC(O)Cn2c(C)c(C)c3ccccc32)cc1 (configuration not stated) | inactive
40 | S=C(c1cn(CCOc2ccccc2)c2ccccc12)N1CCCC1 | inactive
41 | Cc1nn(-c2ccccc2)c2[nH]c(C(F)(F)F)cc(=O)c12 | inactive
42 | Cc1c(CCO)c2ccccc2n1-c1ccccc1 | inactive
43 | O=C(c1cn(CCOc2ccccc2Cl)c2ccccc12)C(F)(F)F | inactive
44 | Cc1c(C)n(CC(O)CNCCCO)c2ccccc12 (configuration not stated) | inactive
45 | O=C(Cn1cc(CO)c2ccccc21)Nc1ccc(Cl)cc1 | inactive
46 | OC(CN1CCCCC1)Cn1c2c(c3ccccc31)CCCC2 (configuration not stated) | inactive
47 | c1ccc(-c2cn(-c3ccccc3)c3ncnc(N4CCCC4)c23)cc1 | inactive
48 | COc1ccc(-n2nc(C(=O)NCCC3=CCCCC3)c3c4ccccc4n(C)c3c2=O)cc1Cl | inactive
49 | CN(C)c1ccc(/C=N/NC(=O)c2ccn(Cc3ccc(Cl)cc3)n2)cc1 | inactive

Row | Structure (SMILES) | % of max PAR4-AP calcium response
50 | COc1ccc2c(c1)c(C(=O)CNc1nccs1)c(C)n2C | inactive
51 | Fc1ccc(CNc2ncnc3c2c(-c2ccccc2)cn3-c2ccc(F)cc2)cc1 | inactive
52 | Cc1cccc(NCC(O)Cn2c(C)c(C)c3ccccc32)c1C (configuration not stated) | inactive
53 | CC(C)Oc1ccc(-c2cn(Cc3ccccc3)c3ccccc23)cc1 | inactive
54 | Cn1cc(CCCC(=O)NCc2cccs2)c2ccccc21 | inactive
55 | O=C(Nc1cccc(Br)c1)c1ccn(C(=O)Nc2ccc(Cl)cc2)n1 | inactive
56 | Clc1ccc(-n2cc(-c3ccccc3)c3c(NCc4cccs4)ncnc32)cc1 | inactive
57 | CC(O)CNc1ncnc2c1c(-c1ccccc1)cn2-c1ccccc1 (configuration not stated) | inactive
58 | COc1ccc(-n2cc(-c3ccccc3)c3c(=O)[nH]cnc32)cc1 | inactive
59 | CC1CCCCN1C(=O)Cn1cc(C(=O)C(F)(F)F)c2ccccc21 (configuration not stated) | inactive
60 | O=C(Cn1cc(CO)c2ccccc21)Nc1ccccc1 | inactive
61 | Fc1ccc(Cn2cc(C(=S)N3CCOCC3)c3ccccc32)cc1 | inactive
62 | O=C(c1ccn(C(=O)c2cccc(Cl)c2)n1)N1CCOCC1 | inactive
63 | COc1ccc(C(C[N+](=O)[O-])c2c(-c3ccccc3)n(C)c3ccccc23)cc1 (configuration not stated) | inactive
64 | CCn1ccc(C(=O)Nc2ccc(C(F)(F)F)cc2Cl)n1 | inactive
65 | O=C(c1cn(Cc2ccccc2Cl)c2ccccc12)C(F)(F)F | inactive
66 | COc1ccc(-n2nc(C(=O)Nc3cccc(C)n3)c3c4ccccc4n(C)c3c2=O)cc1Cl | inactive
67 | COc1ccc(N(C)C(=O)Cc2c(C(=O)O)n(C)c3ccccc23)cc1 | inactive
68 | COc1cc(NS(=O)(=O)c2ccc(NC(=O)c3ccc4c(c3)c(C)c(C)n4C)cc2)ncn1 | inactive
69 | CCN(CCCNC(=O)Cc1cn(C)c2ccccc12)c1ccccc1 | inactive
70 | O=C(N/N=C/c1c[nH]c2ccccc12)c1ccn(Cc2ccc(Cl)cc2)n1 | inactive
71 | Clc1ccccc1CNc1ncnc2c1c(-c1ccccc1)cn2-c1ccccc1 | inactive
72 | CCc1cc(C(=O)Cc2cnn(-c3ccccc3)c2)c(O)cc1O | inactive
